# Results taken from ChEMBL document CHEMBL3616437, “Thiazole compounds with activity against Cryptococcus gattii and Cryptococcus neoformans in vitro” (Eur J Med Chem, 2015).
# Key:
# Cryptococcus neoformans [1] = assay: Antifungal activity against Cryptococcus neoformans 5396 assessed as reduction in cell viability at 1.9 uM after 6 to 72 hrs by MTT assay; type: functional
# Cryptococcus neoformans [2] = assay: Antifungal activity against Cryptococcus neoformans 96806 assessed as reduction in cell viability at 1.9 uM after 6 to 72 hrs by MTT assay; type: functional
# Cryptococcus neoformans [3] = assay: Antifungal activity against Cryptococcus neoformans ATCC 62066 assessed as reduction in cell viability at 1.9 uM after 6 to 72 hrs by MTT assay; type: functional
# Cryptococcus neoformans [4] = assay: Antifungal activity against Cryptococcus neoformans 27JF assessed as reduction in cell viability at 1.9 uM after 6 to 72 hrs by MTT assay; type: functional
# Cryptococcus neoformans [5] = assay: Post-antifungal activity against Cryptococcus neoformans CN31 assessed as organism required time to achieve cell population of 10^4 cells/ml at 0.9 uM treated for 1 hr by MTT assay in presence of 0.05 uM amphotericin B; type: functional
# Cryptococcus neoformans [6] = assay: Post-antifungal activity against Cryptococcus neoformans CN31 assessed as organism required time to achieve cell population of 10^4 cells/ml at 0.9 uM treated for 1 hr by MTT assay; type: functional
# Cryptococcus neoformans [7] = assay: Antifungal activity against Cryptococcus neoformans ATCC 62066 assessed as reduction in cell viability at 0.9 uM after 6 to 72 hrs by MTT assay; type: functional
# Cryptococcus neoformans [8] = assay: Antifungal activity against Cryptococcus neoformans 96806 assessed as reduction in cell viability at 0.9 uM after 6 to 72 hrs by MTT assay; type: functional
# Cryptococcus neoformans [9] = assay: Antifungal activity against Cryptococcus neoformans VM-MCMMPI assessed as reduction in cell viability at 0.9 uM after 6 to 72 hrs by MTT assay; type: functional
# Cryptococcus neoformans [10] = assay: Antifungal activity against Cryptococcus neoformans 5396 assessed as reduction in cell viability at 0.9 uM after 6 to 72 hrs by MTT assay; type: functional
# [11] = test system: Cryptococcus gattii species complex; assay: Antifungal activity against Cryptococcus gattii L24/01 assessed as reduction in cell viability at 0.12 uM after 6 to 72 hrs by MTT assay; type: functional, Cryptococcus bacillisporus
# Cryptococcus neoformans [12] = assay: Antifungal activity against Cryptococcus neoformans 96806 assessed as reduction in cell viability at 0.12 uM after 6 to 72 hrs by MTT assay; type: functional
# Cryptococcus neoformans [13] = assay: Antifungal activity against Cryptococcus neoformans 5396 assessed as reduction in cell viability at 0.12 uM after 6 to 72 hrs by MTT assay; type: functional
# Cryptococcus neoformans [14] = assay: Antifungal activity against Cryptococcus neoformans LMM820 assessed as reduction in cell viability at 0.12 uM after 6 to 72 hrs by MTT assay; type: functional
# [15] = test system: Cryptococcus gattii species complex; assay: Antifungal activity against Cryptococcus gattii ATCC 24065 assessed as reduction in cell viability at 0.12 uM after 6 to 72 hrs by MTT assay
# Cryptococcus neoformans [16] = assay: Antifungal activity against Cryptococcus neoformans VM-MCMMPI assessed as reduction in cell viability at 0.12 uM after 6 to 72 hrs by MTT assay; type: functional
# [17] = test system: Cryptococcus gattii species complex; assay: Antifungal activity against Cryptococcus gattii ICB181 assessed as reduction in cell viability at 0.12 uM after 6 to 72 hrs by MTT assay; type: functional, Cryptococcus bacillisporus
# Cryptococcus neoformans [18] = assay: Antifungal activity against Cryptococcus neoformans ATCC 24067 assessed as reduction in cell viability at 0.12 uM after 6 to 72 hrs by MTT assay; type: functional
# Cryptococcus neoformans [19] = assay: Antifungal activity against Cryptococcus neoformans 27JF assessed as reduction in cell viability at 0.12 uM after 6 to 72 hrs by MTT assay; type: functional
# Cryptococcus neoformans [20] = assay: Antifungal activity against Cryptococcus neoformans 28JF assessed as reduction in cell viability at 0.12 uM after 6 to 72 hrs by MTT assay; type: functional
# [21] = test system: Cryptococcus gattii species complex; assay: Antifungal activity against Cryptococcus gattii L28/02 assessed as reduction in cell viability at 0.12 uM after 6 to 72 hrs by MTT assay; type: functional, Cryptococcus bacillisporus
# Cryptococcus neoformans [22] = assay: Antifungal activity against Cryptococcus neoformans 96806 assessed as reduction in cell viability at 26 uM after 6 to 72 hrs by MTT assay; type: functional
# Method in brief: (§1)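 Time-kill setup: colonies from two 48 h, 35°C SDA passages were suspended in saline to 70% transmittance at 530 nm. They were then diluted to 1-5 x10^3 cells/mL in RPMI with L-glutamine buffered to pH 7.0 with 0.165 M MOPS. Plates were incubated at 35°C for 0-72 h, then MTT (5.0 mg/mL) was added for 3 h. After isopropanol, absorbance was read at 490 nm. Drug-free controls were included, results were confirmed by SDA colony counts, and assays were run in triplicate.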
# Cryptococcus neoformans [23] = assay: Antifungal activity against Cryptococcus neoformans ATCC 24067 assessed as reduction in cell viability at 26 uM after 6 to 72 hrs by MTT assay; type: functional; method in brief: as §1
# Cryptococcus neoformans [24] = assay: Antifungal activity against Cryptococcus gattii ATCC 24065 assessed as reduction in cell viability at 26 uM after 6 to 72 hrs by MTT assay; type: functional, Cryptococcus bacillisporus; method in brief: as §1
# Cryptococcus neoformans [25] = assay: Antifungal activity against Cryptococcus neoformans ATCC 62066 assessed as reduction in cell viability at 26 uM after 6 to 72 hrs by MTT assay; type: functional; method in brief: as §1
# [26] = test system: Cryptococcus gattii species complex; assay: Antifungal activity against Cryptococcus gattii LMM818 assessed as reduction in cell viability at 26 uM after 6 to 72 hrs by MTT assay; type: functional, Cryptococcus bacillisporus; method in brief: as §1
# Cryptococcus neoformans [27] = assay: Antifungal activity against Cryptococcus neoformans 28JF assessed as reduction in cell viability at 26 uM after 6 to 72 hrs by MTT assay; type: functional; method in brief: as §1
# [28] = test system: Cryptococcus gattii species complex; assay: Antifungal activity against Cryptococcus gattii 547/OTTI-97-PI-10 assessed as reduction in cell viability at 26 uM after 6 to 72 hrs by MTT assay; type: functional, Cryptococcus bacillisporus; method in brief: as §1
# [29] = test system: Cryptococcus gattii species complex; assay: Antifungal activity against Cryptococcus gattii 196L/03 assessed as reduction in cell viability at 26 uM after 6 to 72 hrs by MTT assay; type: functional, Cryptococcus bacillisporus; method in brief: as §1
# [30] = test system: Cryptococcus gattii species complex; assay: Antifungal activity against Cryptococcus gattii L24/01 assessed as reduction in cell viability at 26 uM after 6 to 72 hrs by MTT assay; type: functional, Cryptococcus bacillisporus; method in brief: as §1
# Cryptococcus neoformans [31] = assay: Antifungal activity against Cryptococcus neoformans CN31 assessed as reduction in cell viability at 26 uM after 6 to 72 hrs by MTT assay; type: functional; method in brief: as §1
# [32] = test system: Cryptococcus bacillisporus; assay: Antifungal activity against Cryptococcus gattii ATCC 32608 assessed as reduction in cell viability at 26 uM after 6 to 72 hrs by MTT assay; type: functional; method in brief: as §1
structure (smiles),measurement,setting,value
C(=N\Nc1nc(-c2ccccc2)cs1)/C1CCCCC1,Activity,Cryptococcus neoformans [1],90%
same,Activity,Cryptococcus neoformans [2],90%
same,Activity,Cryptococcus neoformans [3],90%
same,Activity,Cryptococcus neoformans [4],90%
COc1ccc(-c2csc(N/N=C(\C)CCO)n2)cc1,Time,Cryptococcus neoformans [5],2.1 h
same,Time,Cryptococcus neoformans [6],2.8 h
same,Activity,Cryptococcus neoformans [7],90%
same,Activity,Cryptococcus neoformans [8],90%
same,Activity,Cryptococcus neoformans [9],90%
same,Activity,Cryptococcus neoformans [10],90%
C[C@@H]1[C@H](O)[C@@H](C)/C=C/C=C/C=C/C=C/C=C/C=C/C=C/[C@H](O[C@@H]2O[C@H](C)[C@@H](O)[C@H](N)[C@@H]2O)C[C@@H]2O[C@](O)(C[C@@H](O)C[C@@H](O)[C@H](O)CC[C@@H](O)C[C@@H](O)CC(=O)O[C@H]1C)C[C@H](O)[C@H]2C(=O)O [AMPHOTERICIN B],Activity,[11],90%
same,Activity,Cryptococcus neoformans [12],90%
same,Activity,Cryptococcus neoformans [13],90%
same,Activity,Cryptococcus neoformans [14],90%
same,Activity,[15],90%
same,Activity,Cryptococcus neoformans [16],90%
same,Activity,[17],90%
same,Activity,Cryptococcus neoformans [18],90%
same,Activity,Cryptococcus neoformans [19],90%
same,Activity,Cryptococcus neoformans [20],90%
same,Activity,[21],90%
OC(Cn1cncn1)(Cn1cncn1)c1ccc(F)cc1F [FLUCONAZOLE],Activity,Cryptococcus neoformans [22],80%
same,Activity,Cryptococcus neoformans [23],80%
same,Activity,Cryptococcus neoformans [24],80%
same,Activity,Cryptococcus neoformans [25],80%
same,Activity,[26],80%
same,Activity,Cryptococcus neoformans [27],80%
same,Activity,[28],80%
same,Activity,[29],80%
same,Activity,[30],80%
same,Activity,Cryptococcus neoformans [31],80%
same,Activity,[32],80%
